Experimental findings from ChEMBL document CHEMBL1155261, “Synthesis and biological evaluation of SANT-2 and analogues as inhibitors of the hedgehog signaling pathway” (Bioorg Med Chem, 2009) are described below.

SMILES strings stand for the structures.

The target in data set [1] is Sonic hedgehog protein (Mus musculus) (UniProt Q62226). The data set is described as follows: Ratio of compound IC50 to cyclopamine IC50 for inhibition of SHH in mouse Shh-Light2 cells. The data set is classed as functional, cell-based. The settings on record: Shh Light II.
Data set [2] concerns Oryzias latipes. The data set is described as follows: Teratogenic activity in Oryzias latipes CAB embryo assessed as induction of cyclopia phenotype at 0.01 to 100 uM. The class given is organism-based. The settings on record: in vivo. The method in brief:
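CAB-strain medaka kept at 26 °C on a 14:10 h light/dark cycle. Fertilized eggs exposed from 4–5 hpf to 5 days post fertilisation at 26 °C in tap water (pH 8–8.2) with 0.1% methylene blue. Compounds added from ethanol stocks at 1% final solvent; controls received 1% ethanol. Embryos inspected visually for cyclopia (reduced eye distance).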

Data set [3] has as its system Oryzias latipes. Nature of the data set: Teratogenic activity in Oryzias latipes embryo assessed as induction of cyclopia phenotype at 12.5 uM. The settings on record: in vivo. The data set is classed as organism-based. In a few lines:
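Medaka (CAB strain) fertilized eggs, collected within 1–2 h post fertilization, exposed from 4–5 hpf to 5 days post fertilisation at 26 °C in tap water (pH 8–8.2) with 0.1% methylene blue; compounds added from ethanol stocks, final 1% ethanol, controls 1% ethanol. Tested range 0.01–100 µM. Embryos visually scored for cyclopia (reduced eye distance).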

With `N#Cc1ccc(C(=O)Nc2ccc(Cl)c(-c3nc4ccccc4[nH]3)c2)cc1`, the Ratio IC50 in data set [1] was 7.1.

`CCOc1cc(C(=O)Nc2cccc(-c3nc4ccccc4[nH]3)c2)cc(OCC)c1OCC`: the Ratio IC50 in data set [1] was found to be 1.

As for `CC1=C2C[C@H]3[C@@H](CC=C4C[C@@H](O)CC[C@@]43C)[C@@H]2CC[C@]12O[C@@H]1C[C@H](C)CN[C@H]1[C@H]2C` [CYCLOPAMINE], the Activity entry in data set [2] was “Non-toxic”; in data set [3] it was “Toxic”. Besides, in data set [1], the Ratio IC50 is 11.

Take `COc1ccccc1C(=O)Nc1ccc(Cl)c(-c2nc3ccccc3[nH]2)c1`: the Ratio IC50 in data set [1] amounted to 1.5.

On to `CCOc1cc(C(=O)Nc2ccc(Cl)c(-c3nc4ccccc4[nH]3)c2)cc(OCC)c1OCC`, for which the Activity entry in data set [2] is recorded as “Non-toxic”.

Turning to `COc1ccc(C(=O)Nc2ccc(Cl)c(-c3nc4ccccc4[nH]3)c2)cc1`, the Ratio IC50 in data set [1] was 11.

As to `O=C(Nc1ccc(Cl)c(-c2nc3ccccc3[nH]2)c1)c1cccc(C(F)(F)F)c1`, the Activity result in data set [2] is “Non-toxic”. Besides, in data set [1], the Ratio IC50 was found to be 11.

Consider `O=C(Nc1ccc(Cl)c(-c2nc3ccccc3[nH]2)c1)c1ccc(Cl)cc1`, for which, in data set [1], the Ratio IC50 stood at 5.9.

As to `O=C(Nc1ccc(Cl)c(-c2nc3ccccc3[nH]2)c1)c1ccc(F)cc1`, in data set [1], the Ratio IC50 came to 5.2.

Consider `COc1cc(C(=O)Nc2ccc(Cl)c(-c3nc4ccccc4[nH]3)c2)cc(OC)c1OC`, for which the Activity entry in data set [2] is “Non-toxic”.

`CN(C)c1ccc(C(=O)Nc2ccc(Cl)c(-c3nc4ccccc4[nH]3)c2)cc1`: the Ratio IC50 in data set [1] was found to be 6.9.

With `O=C(Nc1ccc(Cl)c(-c2nc3ccccc3[nH]2)c1)c1ccccc1`, the Ratio IC50 in data set [1] stood at 8.
